Screening data (PubChem BioAssay)
APJ antag: APJ receptor antagonism; P35414; CHO-K1 APJ beta-arrestin complementation, luminescence; inhibition, % at 20 µM; actives 0.32% (n = 330,000);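 active means inhibition above about 40% at 20 µM, limit read from the data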;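 further: cells challenged with 10 nM apelin-13 agonist together with compound; plate controls were apelin-13 plus DMSO wells for no effect and DMSO wells lacking apelin-13 for full effect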
Target sequence (P35414 whole entry, looked up): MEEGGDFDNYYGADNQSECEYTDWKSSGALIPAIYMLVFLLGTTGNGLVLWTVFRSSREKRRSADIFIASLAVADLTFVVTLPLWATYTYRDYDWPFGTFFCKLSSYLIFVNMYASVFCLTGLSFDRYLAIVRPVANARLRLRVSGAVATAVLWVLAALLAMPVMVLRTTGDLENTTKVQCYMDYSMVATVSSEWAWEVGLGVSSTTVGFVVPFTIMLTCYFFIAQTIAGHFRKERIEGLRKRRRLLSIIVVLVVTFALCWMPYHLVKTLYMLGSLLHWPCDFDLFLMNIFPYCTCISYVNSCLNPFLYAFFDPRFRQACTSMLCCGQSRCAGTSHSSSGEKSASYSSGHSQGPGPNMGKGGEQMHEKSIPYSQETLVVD
EBI2 block: antagonists of human EBI2 receptor. inhibition, % at 5 µM. EBI2 beta-arrestin recruitment, luminescence, 7a,25-OHC stimulated. P32249. actives 0.81% (n = 360,000); in the data active means inhibition above about 38%;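 further: enzyme fragment complementation signal reports receptor beta-arrestin coupling in cells; 0% = agonist plus DMSO wells and 100% = wells without agonist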
APJ ag: agonists of human APJ apelin receptor | activation, % at 20 µM | P35414 | actives 0.11% (n = 330,000) | CHO-K1 APJ PathHunter beta-arrestin, luminescence; 0% DMSO wells, 100% apelin | AID 2520;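 active means activation more than six SD over the plate average, tested at 20 µM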;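 further: 0% = DMSO alone and 100% = apelin-13 at 10 nM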
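Test system – PathHunter CHO-K1 APJ (AGTRL-1) beta-arrestin reporter cells · Input – 1000 cells/well · Compound – single test compound dose, 20 µM final, 1% DMSO · Times – compound stimulation 90 min at 25 °C, detection 60 min · Technique – beta-gal luminescence · Read-out basis – APJ–arrestin association signal · Control set – negative DMSO alone, positive Apelin-13 at 10 nM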
Beta2AR agonist: agonists of human beta-2 adrenergic receptor inducing internalization | AID 504454 | actives 0.43% (n = 340,000) | P07550 | response, % (test concentration not listed) | Am2.2-beta2AR cells, FAP receptor internalization, flow cytometry;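 active means response above a set limit, near 3 SD of response in nonfluorescent compounds, cut at about 42% in these data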
CCR6 antag: CCR6 (human) receptor antagonism; P51684; CHO-K1 CCR6 PathHunter beta-arrestin, luminescence, CCL20-stimulated; inhibition, % at 20 µM; actives 0.49% (n = 340,000); AID 493098;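 active means compounds whose inhibition of the agonist-driven luminescence signal at 20 µM reaches about 50%, limit read from the data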;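 further: cells stimulated with CCL20 at 14 nM final; plate controls were DMSO with CCL20 for no effect and DMSO without agonist for full effect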
CXCR6 inh: blocks human CXCR6 beta-arrestin recruitment; O00574; CHO-K1 PathHunter CXCR6 beta-arrestin, luminescence; inhibition, % at 20 µM; actives 0.36% (n = 360,000); AID 602244; in the data active means inhibition above about 34%, passing the limit was not always enough;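 further: antagonist mode with CXCL16 agonist at 10 nM final; 0% = 10 nM CXCL16 with DMSO and 100% = unstimulated wells without agonist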
APJ antag confirm: APJ receptor antagonism confirmation; shares compounds with APJ antag; APJ beta-arrestin recruitment, luminescence, antagonist mode; inhibition, % at 20 µM; actives 66% (n = 950); in the data active means inhibition above about 50%
Numbers without * were called inactive; / = no result shown. This is a sample that favours compounds with a hit; in the whole collection about 1.8% have one here.

SMILES	APJ antag	EBI2 block	APJ ag	Beta2AR agonist	CCR6 antag	CXCR6 inh	APJ antag confirm
Cc1cc(NC(=O)c2ccc(F)cc2F)n(-c2nc3ccccc3[nH]2)n1	43*	0	-5	-1	-2	-13	9
N#CC1=C(N)C(C#N)(C#N)C(c2cccnc2)C2CN(C(=O)OCc3ccccc3)CC=C12 (configuration not stated)	50*	9	-8	15	53*	7	27
N#Cc1ccc(S(=O)(=O)N2CCCCC2c2cc(C(=O)N3CCOCC3)no2)cc1 (configuration not stated)	/	-10	/	/	/	8	/
O=C(Nc1nc(-c2ccccn2)cs1)c1cc(Cl)ccc1[N+](=O)[O-]	72*	40*	-8	34	77*	59*	97*
O=C(CCC(=O)OCC(=O)c1cccc([N+](=O)[O-])c1)Nc1cccc(Cl)c1Cl	41*	7	-14	2	62*	26	81*
COc1cc(/C=C2\CCC/C(=C\c3ccc(O)c(OC)c3)C2=O)ccc1O	40*	3	-8	43*	49	31	80*
Cn1nnc(NC(=S)NC(=O)c2cccc3ccccc23)n1	51*	-1	-10	2	35	36	86*
CCN(CC)CC(=O)c1ccc(-c2ccccc2)cc1	94*	18	-19	1	72*	30	114*
O=C(C[N+]1(CC#Cc2ccccc2)CCOCC1)c1ccc(Cl)cc1	90*	7	-12	3	62*	42*	108*
CCOC(=O)c1cnc2c(cnn2C)c1NCCC(O)C(F)(F)F (configuration not stated)	48*	-6	0	-6	9	4	33
Cc1ccc(Cn2c(SCC(=O)N3CC(=O)Nc4ccccc43)nc3ccccc3c2=O)cc1	-6	13	1	-6	-4	8	/
O=[N+]([O-])c1ccc(NNC(=S)Nc2ccccc2)cc1	43*	8	-11	13	67*	38	99*
O=C1CN(S(=O)(=O)c2cc(Br)ccc2Br)CCN1	5	-1	-2	-2	8	-6	/
CC(C(=O)OCC(=O)c1cccc([N+](=O)[O-])c1)N1C(=O)C2C3CCC(C3)C2C1=O (configuration not stated)	58*	6	-9	-6	55*	-1	53*
COc1cccc(NC(=O)CSc2nnc(-c3cc(C)[nH]n3)n2N)c1	42*	10	-2	1	5	-9	1
Cc1cc(C)cc(N(CC(=O)NCCSc2ccccn2)S(=O)(=O)c2ccccc2)c1	43*	-9	-1	-1	12	-3	-19
Cc1occc1C(=O)NNC(=S)Nc1cccc([N+](=O)[O-])c1	45*	-4	-5	-14	32	4	47
CCN1/C(=C/c2ccc3ccccc3[n+]2CC)C=Cc2ccccc21	54*	4	-2	-771	61*	55*	94*
COc1ccc(-c2nnc(COc3ccc4ccccc4c3)o2)cc1OC	12	13	-3	4	-14	-1	/
NC(=O)c1ccccc1NCC(=O)c1ccc(F)cc1	82*	3	-15	0	99*	27	140*
COc1ccc([C@H]2/C=C\CN(S(=O)(=O)c3ccc(C)cc3)[C@@H](C)C(=O)N2Cc2ccc(F)cc2)cc1	-57	12	5	7	14	15	/
COc1ccccc1OCC(=O)NNC(=O)C1CCN(c2ncnc3sc(C)c(C)c23)CC1	-23	14	-1	13	-12	-15	/
CC(C)CNc1nnnc2c1sc1nc(N3CCOCC3)c3c(c12)CC(C)(C)SC3	10	26	-2	0	5	12	/
COC(=O)[C@@]12C[C@@H](CC(=O)NCC3CCCCC3)C(=O)N(Cc3ccc4c(c3)OCO4)C1=CCC(C)(C)C2	/	20	/	/	/	/	/
CCCCCCCCN1C(=O)[C@H](CC(=O)NCc2ccc(C)o2)C[C@@]2(C(=O)OCC)CCC=C12	/	6	/	/	/	/	/
SMILES	APJ antag	EBI2 block	APJ ag	Beta2AR agonist	CCR6 antag	CXCR6 inh	APJ antag confirm
NS(=O)(=O)c1ccc(NC(=O)COC(=O)CCc2nc3ccccc3c(=O)[nH]2)cc1	45*	3	-4	5	3	6	31
O=[N+]([O-])c1ccc(/C=N/Nc2ccc3ccccc3c2)o1	67*	2	-9	-20	63*	42*	81*
COc1ccc2c(c1)[C@H]1[C@H](CO2)[C@H](c2ccccc2)[C@]2(C)C(=O)N[C@@H](C)C(=O)N12	42*	/	-9	/	/	/	47
CCC[N+](CC#Cc1ccccc1)(CCC)CC(=O)c1ccc(Cl)cc1	60*	9	-11	2	43	15	53*
CN(c1ccccc1)S(=O)(=O)c1cccc(C(=O)NC2CCCC2)c1	-1	0	-2	-7	6	5	/
Cn1c(O)c(N=Nc2nc(-c3ccccc3)cs2)c2ccccc21	50*	26	-7	-1	61*	34	62*
C[C@@H]1COC(=O)[C@@H](CC(=O)OC(C)(C)C)C/C=C\C[C@@H](CC(=O)NCCO)C(=O)N1	-9	-6	-3	3	-3	6	/
COc1ccc(C(=O)C(OC(=O)c2ccc(C)c(NC(C)=O)c2)c2ccccc2)cc1 (configuration not stated)	6	6	1	-3	-17	-4	/
CN(C)c1ccc2nc3c(=O)[nH]c(=O)nc-3n(CC(O)C(O)C(O)CO)c2c1 (configuration not stated)	70*	5	-9	-1	33	28	70*
COc1cc(CNC[C@H]2O[C@@H](n3cc(C)c(=O)[nH]c3=O)C[C@@H]2O)ccc1OCc1cccc(Cl)c1	/	-7	/	/	/	-3	/
CCOCC(=O)Nc1cccc(C(=O)OCC)c1	11	-7	-1	5	-4	-4	/
CC(=O)NC(c1cccc(F)c1)c1nc(-c2cccs2)cs1 (configuration not stated)	/	-4	/	/	/	0	/
Cc1ccccc1OCC(=O)OCC(=O)c1c[nH]c2ccccc12	-3	-3	4	-3	8	-3	/
COc1ccccc1N1CCN(C(=O)c2c(C)cc(=O)oc2C)CC1	57*	1	-2	0	16	-2	19
O=C(C[N+]1(CC#Cc2ccccc2)CCCCC1)c1ccc(Cl)cc1	57*	13	-10	-1	30	27	18
CCOc1cc(/C=C2\CN(CC)C/C(=C\c3ccc(O)c(OCC)c3)C2=O)ccc1O	48*	-3	-9	29	46	24	101*
[O-]/C(=C(\C(=S)Nc1ccccc1F)[n+]1ccccc1)c1ccc(OC(F)F)cc1	48*	-8	-9	-3	19	-2	22
